Experimental findings from ChEMBL document CHEMBL1141343, “Scalarane sesterterpenes from a marine sponge of the genus Spongia and their FXR antagonistic activity” (J Nat Prod, 2007) are described below.

Structures are written as SMILES. Activity calls are given as the source filed them. The rule behind the calls is not given here.

For assay [1], the target named is T1, Bile acid receptor (Homo sapiens, UniProt Q96RI1).
T1 sequence (Q96RI1 whole entry): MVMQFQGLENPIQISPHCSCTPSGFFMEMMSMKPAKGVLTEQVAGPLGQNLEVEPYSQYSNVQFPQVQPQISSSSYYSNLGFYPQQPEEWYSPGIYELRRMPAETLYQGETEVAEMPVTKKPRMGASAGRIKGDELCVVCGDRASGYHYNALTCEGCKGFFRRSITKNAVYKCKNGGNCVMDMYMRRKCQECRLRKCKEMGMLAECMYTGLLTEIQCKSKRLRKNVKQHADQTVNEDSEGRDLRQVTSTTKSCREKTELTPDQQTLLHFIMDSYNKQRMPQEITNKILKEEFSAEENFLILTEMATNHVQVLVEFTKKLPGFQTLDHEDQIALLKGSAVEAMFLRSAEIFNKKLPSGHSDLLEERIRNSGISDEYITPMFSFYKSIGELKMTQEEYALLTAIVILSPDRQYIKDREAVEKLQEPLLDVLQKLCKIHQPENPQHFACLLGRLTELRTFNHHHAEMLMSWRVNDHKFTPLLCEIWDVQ
As to the kind of experiment: Antagonist activity at human FXR expressed in monkey CV1 cells after 24 hrs by ecdysone receptor response element-driven luciferase reporter assay. Format: functional, cell-based, CV-1. A digest of the protocol: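 Full-length human FXR, EcRE-driven luciferase reporter and β-galactosidase plasmid cotransfected into CV-1 cells, seeded 24 h beforehand in DMEM with 10% lipid-depleted FBS at 37 °C, 5% CO2. After a further 24 h, cells were exposed to compound or DMSO vehicle with 50 µM CDCA. Harvest was at 24 h, with luciferase normalized to β-galactosidase. Triplicate wells, three repeats.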
(In general: In a reporter assay the amount or activity of a reporter protein is the signal.)

The nature of assay [2]: Cytotoxicity against monkey CV1 cells after 24 hrs by MTT assay. In kind it is cell-based. Particulars: Chlorocebus aethiops, CV-1, 24 h. A digest of the protocol: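 CV-1 monkey kidney cells plated in DMEM with 10% FBS at 37 °C, 5% CO2, grown 24 h, then exposed to compounds at a range of concentrations for 24 h. MTT at 1 mg/mL added for 1 h at 37 °C. Formazan dissolved in DMSO and absorbance read at 450 nm. Each experiment repeated more than three times.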
A general note: Formazan colour is commonly taken as a measure of viable cells.

Assay [3] deals with T2, Bile acid receptor (Homo sapiens) (UniProt Q96RI1).
T2 sequence (whole entry): T1 sequence (Q96RI1 whole entry)
As to the kind of experiment: Inhibition of CDCA-mediated interaction between FXR ligand binding domain and SRC1 at 25 uM by SPR spectroscopy. A digest of the protocol:
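Human FXR LBD (4 µM) preincubated 1 h with compound plus 50 µM CDCA, then injected for 120 s over an immobilized SRC-1 coactivator peptide surface, followed by a 120 s buffer wash. Biacore SPR, 25 °C.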
On the technique in general: In SPR one partner is held on a chip, and binding of the other changes the refractive index at the surface.

In the case of `C[C@@]1(CO)CCC[C@]2(C)[C@H]3C[C@@H](O)[C@]4(C)[C@H]5COC(=O)C5=CC[C@H]4[C@]3(C)CC[C@@H]12`, the IC50 in assay [1] came out at 2.4 µM; in assay [2] it was 49.4 µM.
Turning to `CC1(C)CCC[C@]2(C)[C@H]3C[C@@H](O)[C@]4(C)[C@@H]5C(=CC[C@H]4[C@]3(C)CC[C@@H]12)C(=O)O[C@H]5O`, the IC50 is 75 µM in assay [1] and 77.2 µM in assay [2]. Moreover, the result in assay [3] was Active.
The corresponding values for `CC(=O)O[C@@H]1C[C@@H]2[C@@]3(C)CCCC(C)(C)[C@@H]3CC[C@@]2(C)[C@@H]2CC=C3C(=O)O[C@@H](O)[C@@H]3[C@@]12C` are 60.4 µM, 75.1 µM and “Active”.
On to `C[C@]1(CO)CCC[C@]2(C)[C@H]3C[C@@H](O)[C@]4(C)[C@H]5COC(=O)C5=CC[C@H]4[C@]3(C)CC[C@@H]12`, for which the IC50 in assay [1] and in assay [2] was above 100 µM in each case.
With `CO[C@@H]1OC(=O)C2=CC[C@H]3[C@]4(C)CC[C@H]5C(C)(C)CCC[C@]5(C)[C@H]4C[C@@H](O)[C@]3(C)[C@H]21`, the IC50 in assay [1] turned out to be 24 µM; in assay [2], 48 µM. The result in assay [3] was Active.
For the compound `CC1(C)CCC[C@]2(C)[C@H]3C[C@@H](O)[C@]4(C)[C@H]5COC(=O)C5=CC[C@H]4[C@]3(C)CC[C@@H]12`, the half-inhibitory concentration (IC50) is 31.6 µM in assay [1] and 41.4 µM in assay [2]. The outcome in assay [3] was Active.

Broadly, the IC50 is the concentration at which inhibition is half-maximal.
